In experiment [1] the target is Human immunodeficiency virus type 1 reverse transcriptase (Human immunodeficiency virus 1, UniProt Q72547, E138K). The experiment is described as follows: Inhibitory concentration against mutant reverse transcriptase of E138K was determined which is in turn resistant to TSAO. Summed up:
(§1)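 The enzyme was either p66/p51 heterodimer purified to near homogeneity or crude E. coli lysate containing the mutant RT. Inhibitory concentration was measured in an RT enzyme assay.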

Experiment [2] addresses Human immunodeficiency virus type 1 reverse transcriptase (Human immunodeficiency virus 1, UniProt Q72547, Y181C). Nature of the experiment: Inhibitory activity against HIV-1 Y181C Reverse transcriptase (RT). Put shortly: as §1
Experiment [3] has as its target Human immunodeficiency virus type 1 reverse transcriptase (Human immunodeficiency virus 1, UniProt Q72547, L100I). Nature of the experiment: Inhibitory concentration against mutant reverse transcriptase of L100I was determined which is in turn resistant TIBO. Summed up:
as §1

In a further experiment the test system is C8166. The experiment is described as follows: Inhibitory concentration against cell culture of Human T-cell line c8166 infected with HIV-1 IIIB strain was determined. The class given is functional, cell-based.
Experiment [4] has as its target Human immunodeficiency virus type 1 reverse transcriptase (Human immunodeficiency virus 1, UniProt Q72547). The experiment is described as follows: Inhibitory concentration against HIV-1 wild type Reverse transcriptase (RT).
In experiment [5] the target is Human immunodeficiency virus type 1 reverse transcriptase (Human immunodeficiency virus 1, UniProt Q72547, P236L). The experiment is described as follows: Inhibitory concentration against mutant reverse transcriptase of P236L was determined which is in turn resistant to BHAP. Put shortly: as §1
For experiment [6], the target named is Human immunodeficiency virus type 1 reverse transcriptase (Human immunodeficiency virus 1, UniProt Q72547, K103N). The experiment is described as follows: Inhibitory concentration against mutant reverse transcriptase of K103N was determined which is in turn resistant to pyridinones. Put shortly: as §1

On to `CCN1c2ncccc2C(=O)N(C)c2ccc(-c3ccc(N)nc3)nc21`, for which the IC50 (in general, the midpoint of a concentration-inhibition curve) in experiment [1] came out at 20 nM; in experiment [2], 260 nM; in experiment [3] it was 240 nM; with C8166 it was 240 nM; in experiment [4], 50 nM; in experiment [5], 40 nM. Further, the IC50 in experiment [6] came out at 410 nM.

Take `CN1C(=O)c2cccnc2N(C2CC2)c2nc(-c3cn[nH]c3)ccc21`: the half-maximal inhibitory concentration (IC50) was found to be 460 nM in experiment [1]; 50 nM in experiment [2]; 1500 nM in experiment [3]; 120 nM in the experiment on C8166; 60 nM in experiment [4]; 340 nM in experiment [5]. The half-maximal inhibitory concentration (IC50) in experiment [6] came out at 420 nM.

On to `CCN1c2ncccc2C(=O)N(C)c2ccc(-c3ccc(O)cc3)nc21`, for which the IC50 was 60 nM in experiment [1]; 270 nM in experiment [2]; 500 nM in experiment [3]; 300 nM with C8166; 70 nM in experiment [4]; 1 nM in experiment [5]. This compound came in with an IC50 in experiment [6] of 10 nM.

`CCN1c2ncccc2C(=O)N(C)c2ccc(-c3ccc(N)cc3)nc21`: the concentration for half-maximal inhibition (IC50) in experiment [1] was 60 nM; in experiment [2] it was 120 nM; in experiment [3], 570 nM; with C8166 it was 550 nM; in experiment [4], 40 nM; in experiment [5] it was 260 nM. In experiment [6], this compound yielded an IC50 of 260 nM.

For the compound `CCN1c2ncccc2C(=O)N(C)c2ccc(-c3ccc(OC)cc3)nc21`, the figures for the IC50 in experiment [2] and in experiment [4] were 3200 nM and 1400 nM, respectively.

Consider `CCN1c2ncccc2C(=O)Nc2c(C)cc(F)nc21`, for which the results for the half-maximal inhibitory concentration (IC50) in experiment [2] and in experiment [4] were 850 nM and 20 nM, respectively.

Take `CCN1c2ncccc2C(=O)N(C)c2ccc(-c3cn[nH]c3)nc21`: the IC50 stood at 50 nM in experiment [1]; 60 nM in experiment [2]; 2500 nM in experiment [3]; 40 nM with C8166; 20 nM in experiment [4]; 130 nM in experiment [5]. For the same compound, the concentration for half-maximal inhibition (IC50) in experiment [6] stood at 80 nM.

In the case of `CCN1c2ncccc2C(=O)N(C)c2ccc(Cl)nc21`, the IC50 in experiment [1] turned out to be 120 nM; in experiment [2] it was 210 nM; in the experiment on C8166, 160 nM; in experiment [4] it was 80 nM; in experiment [5], 20 nM; in experiment [6], 1100 nM.

`CN1C(=O)c2cccnc2N(C2CC2)c2nc(-c3cc[nH]c3)ccc21`: the half-maximal inhibitory concentration (IC50) was 60 nM in experiment [2] and 50 nM in experiment [4].

Turning to `CCN1c2ncccc2C(=O)N(C)c2ccc(-n3cccc3)nc21`, the IC50 amounted to 210 nM in experiment [2] and 90 nM in experiment [4].

Turning to `CCN1c2ncccc2C(=O)N(C)c2ccc(-c3cc[nH]c3)nc21`, the half-maximal inhibitory concentration (IC50) in experiment [1] worked out at 70 nM; in experiment [2] it was 40 nM; in experiment [3], 410 nM; in the experiment with C8166, 40 nM; in experiment [4], 30 nM; in experiment [5], 130 nM. The same compound registered a half-maximal inhibitory concentration (IC50) in experiment [6] of 50 nM.

As to `Cc1ccnc2c1NC(=O)c1cccnc1N2C1CC1` [NEVIRAPINE], 40 nM corresponded to half-maximal inhibition in the experiment with C8166 (IC50).

(Values after ChEMBL document CHEMBL1128204, “Novel non-nucleoside inhibitors of human immunodeficiency virus type 1 (HIV-1) reverse transcriptase. 4. 2-Substituted dipyridodiazepinones as potent inhibitors of both wild-type and cysteine-181 HIV-1 reverse transcriptase enzymes” (J Med Chem, 1995).)
